# Results as given in paper PMC2847389 (ACS nano, 2010).
# Test: Circulation retention / AuNP probe clearance in vivo
# Design: species or system athymic nude mice
# Settings: i.v., within the first hour, normalised to 1 min post-injection, n = 5
# How it was run: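 Male Nu/nu mice, 6-8 weeks old, anaesthetised with Avertin (240 mg/kg i.p.). Dosed i.v. by tail vein with 1 mg probe in 100 μl water, or the equivalent dye-labeled peptide in sterile water. Serum was taken at each time point after euthanasia. 100 μl serum was incubated with DTT (~286 mM final) for 16 h at RT. Q670 read at 644/670 nm. Mean ± s.d., n = 5.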
substance,measurement,value
Q670 (or BHQ2)-(His-Ser-Ser-Lys-Leu-Gln)-Cys [uncomplexed peptide],% of initial administered amount removed from serum,more than 90%
